Reference: publication PMC3936293 (Theranostics, 2014)
Where two headings read alike, the source gives them in different places.

Columns and labels:
[1] = literature data, ref [11]; cited from earlier work
[2] = Blood radioactivity clearance; format: in vivo, human; conditions: bi-exponential fit of blood radioactivity concentration, 4 patients
Summary of the method: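 Four patients with newly diagnosed prostate cancer, fasted at least 4 h, received the 64Cu-labelled GRPr antagonist (130-233 MBq; 10-17 µg) diluted in 0.9% NaCl with 0.1% bovine serum albumin. Venous blood was drawn at 1, 2, 3, 4, 5, 10, 15 and 30 min and at 1, 2 and 4 h p.i. Radioactivity per mL was gamma-counted, reported as mean ± SD, and fitted bi-exponentially.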

[3] = Radiation dosimetry; format: in vivo, human
Summary of the method: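 PET scans were taken at 20 min, 4 h and 20 h p.i., with attenuation correction by 68Ge transmission or CT. Body-weight-normalised SUVs came from circular ROIs centred in each organ. Urine was collected to 18 h in patients 2 and 3, and total excretion was calculated from 1 mL aliquots. Absorbed doses were computed in OLINDA/EXM 1.0 from the time-activity curves and urinary excretion (dynamic bladder model, 3-h voiding interval). Values are mean ± SD.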

[4] = PET/CT imaging of tumor and organ uptake; format: in vivo; conditions: male, human, total radioactivity
[5] = Metabolite analysis of plasma and urine by RP-HPLC; format: in vivo, human
Summary of the method: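 Plasma was prepared by centrifuging blood drawn at 5 min, 30 min, 1 h and 4 h p.i., deproteinised with two volumes of ethanol, centrifuged again, and the supernatant analysed. In patient 2, a 2 h urine sample was loaded onto a C18 cartridge and eluted with ethanol. Analysis used reversed-phase HPLC (C18; 0.1% TFA in water/acetonitrile gradient) with photodiode-array and flow-through gamma detection.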

[6] = Safety monitoring after injection; format: in vivo, human; conditions: 4 patients; laboratory tests before and 1-2 weeks after injection
Summary of the method: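 Patients were monitored from tracer administration until the end of the last PET/CT session (20 h p.i.) by interview, electrocardiography, heart rate and blood pressure. Serum electrolytes, liver and pancreatic enzymes, creatinine and blood counts were measured before and 1-2 weeks after injection (130-233 MBq; 10-17 µg).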

[7] = OLINDA/EXM 1.0, dynamic bladder model, 3-hour voiding interval, mean ± SD

C[N+](C)(CF)CCO [^18F-fluorocholine]
Effective dose [1]: 0.031 ± 0,007 mSv/MBq
Radiation dose kidney [1]: 0.159 ± 0,072 mSv/MBq
Radiation dose liver [1]: 0.059 ± 0,012 mSv/MBq
Radiation dose spleen [1]: 0.054 ± 0,021 mSv/MBq
Radiation dose urinary bladder wall [1]: 0.063 ± 0,060 mSv/MBq

CC(C)C[C@H](NC(=O)C[C@H](O)[C@H](CC(C)C)NC(=O)[C@H](Cc1c[nH]cn1)NC(=O)CNC(=O)[C@@H](NC(=O)[C@H](C)NC(=O)[C@H](Cc1c[nH]c2ccccc12)NC(=O)[C@H](CCC(N)=O)NC(=O)[C@@H](Cc1ccccc1)NC(=O)COCCOCCOCCOCCNC(=O)CN1CCCN2CCN(CCCN(CC(=O)O)CC2)CC1)C(C)C)C(N)=O [^64Cu-CB-TE2A-AR06, (^64Cu-4,11-bis(carboxymethyl)-1,4,8,11-tetraazabicyclo(6.6.2)hexadecane)-PEG4-D-Phe-Gln-Trp-Ala-Val-Gly-His-Sta-LeuNH2, metal not drawn]
initial half-life in blood [2]: 5 min
terminal half-life in blood [2]: 2.75 h
Effective radiation dose [3, 7]: 0.019 ± 0.008 mSv/MBq
Radiation dose urinary bladder wall [3, 7]: 0.176 ± 0.001 mSv/MBq
Radiation dose kidney ([3]; OLINDA/EXM 1.0, mean ± SD): 0.033 ± 0.008 mSv/MBq
Radiation dose liver ([3]; OLINDA/EXM 1.0, mean ± SD): 0.039 ± 0.020 mSv/MBq
Radiation dose pancreas ([3]; OLINDA/EXM 1.0, mean ± SD): 0.094 ± 0.027 mSv/MBq
Radiation dose spleen ([3]; OLINDA/EXM 1.0, mean ± SD): 0.031 ± 0.024 mSv/MBq
SUV at 4 h ([4]; bladder): 14 ± 6.63 SUV
SUV at 4 h ([4]; intestine): 0.78 ± 0.68 SUV
SUV at 4 h ([4]; kidney parenchyma): 1.64 ± 0.37 SUV
SUV at 20 h ([4]; kidney parenchyma): 0.71 ± 0.34 SUV
SUV at 4 h ([4]; liver): 1.8 ± 1.02 SUV
SUV at 4 h ([4]; pancreas): 6.73 ± 3.34 SUV
SUV at 20 h ([4]; pancreas): 0.28 ± 0.22 SUV
SUV at 4 h ([4]; prostate): 0.95 ± 0.42 SUV
SUV at 4 h ([4]; urinary tract collection system): 5.86 ± 5.34 SUV
metabolites in urine ([5]; patient 2, 2 h urine sample, C18 column, ethanol elution): Only the parent compound was detected
metabolites in plasma ([5]; plasma at 5 min p.i., ethanol protein precipitation): No metabolites were detected
changes in vital signs, laboratory studies or electrocardiograms [6]: No significant changes
